In ChEMBL document CHEMBL4814004, “Design and synthesis of quinoline-pyrimidine inspired hybrids as potential plasmodial inhibitors” (Eur J Med Chem, 2021):

Columns and labels:
Plasmodium falciparum = experiment: Antiplasmodial activity against chloroquine-sensitive Plasmodium falciparum NF54 infected in erythrocytes assessed as reduction in parasite growth incubated for 48 hrs by lactate dehydrogenase assay; assay type: functional, organism-based; conditions: NF54, Erythrocyte
How it was run: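 P. falciparum NF54 cultured in supplemented RPMI-1640 at 37 °C under 5% CO₂/3% O₂/92% N₂. Rings synchronised with 5% D-sorbitol and set to 2% parasitaemia, 2% haematocrit. Serial dilutions added after a 24 h incubation, then a further 48 h incubation. Quinine as positive control. pLDH read-out with tetrazolium-phenazine ethosulphate, 40 min at 37 °C, A620. IC50 from log sigmoid dose-response curves, triplicate.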

[1] = Selectivity index, ratio of IC50 for human HEK293 cells to IC50 for Plasmodium falciparum NF54; assay type: toxicity; conditions: read-out: Ratio IC50
HEK293 = experiment: Cytotoxicity against human HEK293 cells incubated for 48 hrs by MTT assay; assay type: cell-based; conditions: HEK293, 48 h
How it was run: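 HEK-293 monolayers grown in DMEM with 10% FBS and penicillin/streptomycin at 37 °C, 5% CO₂. Cells at 10 000/well exposed 48 h to serial dilutions with final DMSO under 1%. Camptothecin as positive control. MTT (5 mg/ml in PBS pH 7.3) added for 2 h, formazan dissolved in DMSO, read at A540 with 690 nm reference. IC50 from % viability, triplicate.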

[2] = Binding affinity to recombinant Plasmodium falciparum HSP70-z expressed in Escherichia coli assessed as dissociation rate constant by SPR analysis
How it was run: (§1)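 MP-SPR at 25 °C in PBS-Tween 20 with 20 mM EDTA, pH 7.4. Analyte at 0, 1.25, 2.5, 5 and 10 nM, injected three times. Association 3 min, dissociation 10 min. Double-referenced, global 1:1 Langmuir fit.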

[3] = Binding affinity to recombinant Plasmodium falciparum HSP70-z expressed in Escherichia coli assessed as steady state affinity by SPR analysis; how it was run: as §1
[4] = Binding affinity to recombinant Plasmodium falciparum HSP70-1 expressed in Escherichia coli assessed as dissociation rate constant by SPR analysis; how it was run: as §1
[5] = Binding affinity to recombinant Plasmodium falciparum HSP70-1 expressed in Escherichia coli assessed as steady state affinity by SPR analysis; how it was run: as §1

Question: Which IC50 (Plasmodium falciparum) does the source give for `COc1ccc(-c2cc(-c3ccc(OC)c(OC)c3)nc(N3CCN(c4ccnc5cc(Cl)ccc45)CC3)n2)cc1` here?
Answer: 17800 nM

Question: With `Cc1ccc(-c2cc(-c3ccc(Cl)cc3)nc(N3CCN(c4ccnc5cc(Cl)ccc45)CC3)n2)cc1` as the molecule, how does the IC50 (Plasmodium falciparum) read?
Answer: 13100 nM

Question: Which IC50 (Plasmodium falciparum) does the source give for `Oc1ccc(-c2cc(-c3ccc(O)c(O)c3)nc(N3CCN(c4ccnc5cc(Cl)ccc45)CC3)n2)cc1` here?
Answer: 2660 nM

Question: For `COc1ccc(-c2cc(-c3ccc(OC)c(OC)c3)nc(NCCCCNc3ccnc4cc(Cl)ccc34)n2)cc1`, which IC50 (Plasmodium falciparum) is on record?
Answer: 2610 nM

Question: Which IC50 (Plasmodium falciparum) does the source give for `Cc1ccc(-c2cc(-c3ccc(Cl)cc3)nc(NCCCCNc3ccnc4cc(Cl)ccc34)n2)cc1` here?
Answer: 9490 nM

Question: Which IC50 (Plasmodium falciparum) does the source give for `COc1ccc(/C=C/C(=O)c2ccc(O)cc2)c(O)c1` here?
Answer: 590 nM

Question: For `COc1ccc(C(=O)/C=C/c2ccc(OC)c(OC)c2)c(O)c1`, which IC50 (Plasmodium falciparum) is on record?
Answer: 3180 nM

Question: Which IC50 (Plasmodium falciparum) does the source give for `COc1ccc(-c2cc(-c3ccc(C)cc3)nc(N3CCN(c4ccnc5cc(Cl)ccc45)CC3)n2)cc1` here?
Answer: 2630 nM

Question: Which selectivity ratio [1] does the source give for `CC[C@@]1(O)C(=O)OCc2c1cc1n(c2=O)Cc2cc3ccccc3nc2-1` [CAMPTOTHECIN] here?
Answer: 0.01

Question: What does the source list for `C=C[C@H]1CN2CC[C@H]1C[C@H]2[C@H](O)c1ccnc2ccc(OC)cc12` [QUININE]?
Answer: IC50 (HEK293): 134000 nM; IC50 (Plasmodium falciparum): 108 nM; selectivity ratio [1]: 1240

Question: With `COc1ccc(-c2cc(-c3ccc(OC)cc3)nc(NCCCCNc3ccnc4cc(Cl)ccc34)n2)cc1` as the molecule, how does the IC50 (Plasmodium falciparum) read?
Answer: 83000 nM

Question: With `COc1ccc(-c2cc(-c3ccc(C)cc3)nc(NCCCNc3ccnc4cc(Cl)ccc34)n2)cc1` as the molecule, how does the IC50 (Plasmodium falciparum) read?
Answer: 2710 nM

Question: With `Oc1ccc(-c2cc(-c3ccc(O)cc3)nc(NCCCCNc3ccnc4cc(Cl)ccc34)n2)cc1` as the molecule, how does the IC50 (HEK293) read?
Answer: 3160 nM

Question: What about the “Dissociation rate constant (koff)” value [2] of the same molecule?
Answer: 1.2 10^-1/s

Question: And the Kd [3]?
Answer: 4.43 nM

Question: What about the IC50 (Plasmodium falciparum) of the same molecule?
Answer: 320 nM

Question: What about the “Dissociation rate constant (koff)” value [4] of the same molecule?
Answer: 8.81 10^-2/s

Question: And the Kd [5]?
Answer: 11.4 nM

Question: What about the selectivity ratio [1] of the same molecule?
Answer: 9.79

Question: For `CCN(CC)CCCC(C)Nc1ccnc2cc(Cl)ccc12` (centres undefined) [CHLOROQUINE], which IC50 (HEK293) is on record?
Answer: 101000 nM

Question: For `Oc1ccc(-c2cc(-c3ccc(O)c(O)c3)nc(NCCCCNc3ccnc4cc(Cl)ccc34)n2)cc1`, which “Dissociation rate constant (koff)” value [2] is on record?
Answer: 9.06 10^-2/s

Question: And the Kd [3]?
Answer: 4750 nM

Question: What about the IC50 (Plasmodium falciparum) of the same molecule?
Answer: 1620 nM

Question: What about the “Dissociation rate constant (koff)” value [4] of the same molecule?
Answer: 7.84 10^-2/s

Question: What about the Kd [5] of the same molecule?
Answer: 281 nM

Question: With `COc1ccc(-c2cc(-c3ccc(OC)c(OC)c3)nc(N3CCN(c4ccnc5cc(Cl)ccc45)CC3)n2)cc1OC` as the molecule, how does the “Dissociation rate constant (koff)” value [2] read?
Answer: 7.48 10^-2/s

Question: What about the Kd [3] of the same molecule?
Answer: 2050 nM

Question: And the IC50 (Plasmodium falciparum)?
Answer: 6170 nM

Question: What about the “Dissociation rate constant (koff)” value [4] of the same molecule?
Answer: 7 10^-2/s

Question: And the Kd [5]?
Answer: 26.1 nM

Question: With `COc1ccc(-c2cc(-c3ccc(C)cc3)nc(NCCNc3ccnc4cc(Cl)ccc34)n2)cc1` as the molecule, how does the IC50 (Plasmodium falciparum) read?
Answer: 4300 nM

Question: Which “Dissociation rate constant (koff)” value [2] does the source give for `COc1ccc(-c2cc(-c3ccc(OC)cc3)nc(N3CCN(c4ccnc5cc(Cl)ccc45)CC3)n2)cc1` here?
Answer: 8.24 10^-2/s

Question: And the Kd [3]?
Answer: 13700 nM

Question: What about the IC50 (Plasmodium falciparum) of the same molecule?
Answer: 7690 nM

Question: And the “Dissociation rate constant (koff)” value [4]?
Answer: 1.32 10^-2/s

Question: And the Kd [5]?
Answer: 2.19 nM

Question: For `Clc1ccc2c(N3CCN(c4nc(-c5ccccc5)cc(-c5ccccc5)n4)CC3)ccnc2c1`, which IC50 (Plasmodium falciparum) is on record?
Answer: 7500 nM
